Screening results (PubChem BioAssay)
Autophagy mod: autophagy modulators in MEF cells, primary screen, imaging, high-content, MEF GFP-LC3 | MEF GFP-LC3 puncta imaging; test concentration mostly 10 µM | calls only at 10 µM (by protocol) | 0.98% of 190,000 active;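 active = percentage of spot-positive cells more than 3 SD above its plate mean, without a fluorescence outlier flag or 80% toxicity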;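 note: spot-positive cell cutoff set from DMSO-treated cells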
HCT116 bCat-KO: primary screen for growth suppressors in beta-catenin knockout HCT116 cells (colon tumor, human) | 1.5% of 140,000 active | HCT116 beta-catenin knockout viability, CellTiter-Glo, 60 h; active compounds read low | viability, % at 10 µM | AID 818, 2007;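 active = viability at or under a set limit, the compound median less 4 SD, cut at about 6% in these data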;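 note: 0% = Hyamine 1622 control at 20 µM and 100% = untreated cell control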
L major viab: Leishmania major promastigote growth inhibition, primary screen; Leishmania major promastigotes, resazurin fluorescence viability; inhibition, % at 10 µM; 9% of 200,000 active; in the data active = inhibition above about 50%;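 note: promastigotes grown with compound for 44 hours at 28 °C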
Dynein transport: inhibitors of GR-EGFP nuclear translocation, primary screen, dynein cargo transport inhibitor project, imaging, high-content, 3617.4 mouse cells | test concentration mostly 20 µM; stimulated with dexamethasone, 1 µM; active compounds read low | z-score, hits read low | 0.47% of 220,000 active | AID 1381, 2008;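 active = plate z-score of nuclear minus cytoplasmic receptor signal below a set negative limit, without overly bright fluorescence or cell loss, cut at about -3.5 in these data, passing the limit was not always enough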;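 note: z-score of nuclear minus cytoplasmic ring GR-EGFP intensity difference per well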
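Buffer or medium: Induction medium lacking tetracycline, stripped serum | Also added: Dexamethasone agonist, 1.0 µM final, for 30 min | Timing: 48 h induction, 1 h compound, 30 min dex at 37 °C | Detection: Formaldehyde fixation, Hoechst nuclear stain, 10x automated fluorescence imaging | Measure: Nuclear versus cytoplasmic GR-EGFP signal, averaged per well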
HCT116 PTEN-null: growth suppression of PTEN-null HCT116, primary screen, cell-based, CellTiter-Glo. 1.2% of 140,000 active. HCT116 PTEN-null viability, 60 h; active compounds read low. viability, % at 10 µM;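 active = viability at or below a set limit, 4 SD under the median of all tested compounds, cut at about 3.7% in these data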;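 note: PTEN knockout HCT116 line with beta catenin targeted HCT116 as companion control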
Numbers without * were called inactive; i = inactive; . = not tested or not shown; + = active, no number. Most compounds without a hit are left out; they make up all but 9.2% or so of the library.

SMILES	Autophagy mod	HCT116 bCat-KO	L major viab	Dynein transport	HCT116 PTEN-null
CCOC(=O)C1(Cc2cccc(OC)c2)CCN(Cc2cccc(O)c2)CC1	i	.	22.0	-0.237	.
CC(C)c1ccccc1NC(=S)NN(Cc1ccccc1)c1ccccc1	i	43.6	54.1*	0.351	47.6
CCOC(=O)C1(Cc2cccc(OC)c2)CCN(Cc2ccccc2OC)CC1	i	.	20.2	-0.125	.
CCOC(=O)N1[C@@H]2C=C(C)[C@@H]2[C@@H]2[C@@H](C)C(=O)N21	i	89.6	13.7	1.29	100.8
O=C(CCc1nc2ccccc2c(=O)[nH]1)OCc1cccc(C(F)(F)F)c1	i	94.4	63.2*	-0.739	98.0
Nc1c(C(=O)NCCc2ccc(Cl)cc2)sc2ccc(S(=O)(=O)N3CCCCC3)cc12	i	47.6	82.6*	-0.294	58.0
Cc1sc(NC(=O)Cc2ccc3c(c2)OCO3)nc1-c1ccc2c(c1)CCN2C(=O)c1ccc(F)cc1	i	56.0	86.5*	0.0645	70.7
CN1CCCN(C(=O)/C=C/c2ccc(Cl)cc2Cl)CC1	i	.	99.4*	-0.326	.
Cc1ccc(NC(=O)CN2C(=O)N/C(=C/c3ccc(C)s3)C2=O)cc1	+	91.3	-0.9	-1.17	92.9
Cc1csc(SCC(=O)Nc2sc3c(c2C#N)CCC3)n1	i	48.2	99.4*	-0.967	46.6
CCCCCCCCNc1nc(Cl)nc(NCCN2CCOCC2)n1	+	.	0.6	0.0632	.
Cn1c(=O)c2c(nc(N/N=C/c3ccc(OC(=O)c4ccco4)cc3)n2Cc2ccccc2Cl)n(C)c1=O	i	38.8	55.1*	-0.737	25.0
COc1ccc(-c2nc3ccccc3n2OCC(=O)O)cc1	i	.	-1.1	1.01	.
O=[N+]([O-])c1ccc2nc(-c3ccc(Cl)cc3)[nH]c2c1	i	8.3	7.4	-0.361	2.7*
Cc1cc(C)c(S(=O)(=O)c2ccc(Cl)cc2C)c(Cl)n1	i	.	100.3*	-1.09	.
CC(=O)c1sc(N/N=C2\CC3CC2C(C)C3(C)C)nc1C (stereo not drawn)	i	.	91.3*	-0.67	.
CCOC(=O)c1ccccc1-c1csc(N)n1	i	.	-0.3	1	.
O=C(CS(=O)c1ccccc1[N+](=O)[O-])Oc1ccc(Br)cc1 (stereo not drawn)	i	.	5.8	-0.146	.
COc1ccccc1Nc1nc(-c2sc(NC(=O)c3ccc([N+](=O)[O-])cc3)nc2C)cs1	i	22.6	4.9	-0.176	37.7
CNCc1c(OCc2ccc(F)cc2)ccc2ccccc12	i	.	62.6*	-0.895	.
CCCOc1ccc(N2C(=O)CC(SC(=N)N3N=C(c4ccccc4)CC3c3ccccc3)C2=O)cc1 (stereo not drawn)	i	.	98.4*	-0.107	.
Cn1c(CC(=O)c2ccc(Br)cc2)[n+](C)c2ccccc21	+	.	-3.3	-0.297	.
CC(NC(=O)Cc1ccccc1[N+](=O)[O-])c1ccccc1 (stereo not drawn)	i	91.4	-3.5	1.02	91.4
Cc1cccc2cc(C3CC(c4cccs4)=NN3S(C)(=O)=O)c(Cl)nc12 (stereo not drawn)	.	.	.	-0.374	.
O=C(c1ccccc1)c1cccc(NC(=O)c2ccco2)c1	i	79.4	96.9*	-0.669	70.7
SMILES	Autophagy mod	HCT116 bCat-KO	L major viab	Dynein transport	HCT116 PTEN-null
O=C(c1ccc(S(=O)(=O)c2ccc(F)cc2)c([N+](=O)[O-])c1)N1CCCCCC1	i	9.7	98.2*	-3.22	10.5
CN(Cc1ccccc1)c1ccc(N2C(=O)CCC2=O)cc1[N+](=O)[O-]	i	.	-6.0	-0.596	.
Cc1cccc(OCC2CCCN(Cc3nc(C4CC4)no3)C2)c1 (stereo not drawn)	i	.	62.0*	0.423	.
CC(=O)c1cccc(NC(=O)c2ccc(Br)o2)c1	i	95.3	14.5	-0.504	87.8
CC1CCN(C(=O)C2CCN(CCCc3ccccc3)CC2)CC1	i	66.0	53.0*	0.33	69.2
COC(=O)c1cc(NC(=O)c2cc(-c3ccccc3Cl)oc2C(F)(F)F)ccc1N1CCOCC1	.	.	.	-0.282	.
S=C(NCc1ccccc1)Nc1ccc(Cl)cc1	i	.	13.8	-0.101	.
Cc1ccc(Cl)c(NC(=O)COC(=O)c2ccccc2C(=O)c2ccc(Cl)c([N+](=O)[O-])c2)c1Cl	+	2.1*	29.0	-1.15	2.0*
C=CCN(c1ccccc1OC)S(=O)(=O)c1cccc(C(=O)OCC(=O)c2c[nH]c3ccccc23)c1	i	59.4	96.9*	-0.792	55.6
Cc1noc(C)c1S(=O)(=O)N1CCC(C(=O)N2CCN(c3ccc(Cl)cc3)CC2)CC1	i	70.0	68.1*	0.0843	67.7
O=C(Nn1c(-c2ccncc2)nc2ccccc2c1=O)c1ccc([N+](=O)[O-])cc1Cl	i	.	-0.8	1.28	.
N/C(Cc1ccc(Cl)cc1)=N\OC(=O)c1ccccc1	i	75.9	4.6	1.05	89.7
CCS(=O)(=O)N1CCCC(C(=O)NCCN(C)Cc2ccccc2)C1 (stereo not drawn)	i	94.1	0.3	-0.658	101.5
CCC(=O)Nc1ccc(S(=O)(=O)N2CCOCC2)cc1	i	96.1	2.0	-0.0353	93.3
CCCCCCCCc1nc(SCC(C)=O)n[nH]1	.	.	.	0.392	.
Cc1nc2c(-c3ccc(F)cc3)c(C)nn2c(C)c1CCC(=O)N1CCN(c2ccc(F)cc2)CC1	i	82.1	-3.4	-0.775	84.1
CC(=O)Nc1ccc(NC(=O)CCn2c(=S)oc3ccccc32)cc1	i	.	-3.3	1.73	.
CCN(CC)S(=O)(=O)c1cc(NS(=O)(=O)c2cc(Cl)ccc2Cl)ccc1C	i	99.6	51.0*	-0.0349	94.0
CC(O)C(NS(=O)(=O)c1ccc(Cl)cc1)C(=O)OCC(=O)N1CCN(c2ccccc2)CC1 (stereo not drawn)	i	86.6	0.9	0.606	88.5
CC(C)(Oc1ccc(Cl)cc1)C(=O)N(Cc1ccccc1)c1ccccn1	i	67.7	87.0*	0.0019	61.5
COCCCNC(=O)/C(C#N)=C/c1cc(C)[nH]c1C	i	.	-6.2	-1.07	.
CC(=O)Oc1ccc2ccccc2c1C(NC(=O)C(C)C)c1cccc([N+](=O)[O-])c1 (stereo not drawn)	i	72.0	99.3*	-0.00615	62.8
CC(=O)/C(N=Nc1ccc2c(c1)OCO2)=C(\C)O	i	83.6	57.0*	0.192	89.3
O=c1c(Cc2c(F)cccc2Cl)c(O)ccn1CCCN1CCOCC1	i	.	-1.9	0.511	.
CCNC(=O)COC(=O)c1cc(S(=O)(=O)N2CCCc3ccccc32)ccc1Cl	.	.	.	-0.499	.
O=C(Nc1nccs1)c1cccc(NC(=O)c2ccco2)c1	i	81.4	97.3*	1.17	84.7
COC(=O)C1=C(C)N=C2SC(C#N)=C(N)N2C1c1ccc(OCc2ccccc2)cc1 (stereo not drawn)	i	67.2	97.7*	1.79	65.4
C(=C\c1ccco1)/C1=NN(c2ccccc2)C(c2ccco2)C1 (stereo not drawn)	i	77.4	7.1	-0.221	65.2
O=C(c1ccccc1)c1ccc(OCC(O)CN2CCN(Cc3ccccc3)CC2)cc1 (stereo not drawn)	i	57.9	95.9*	2.14	57.2
